Assay results taken from ChEMBL document CHEMBL1155279, “1,5-Diaryl-2-ethyl pyrrole derivatives as antimycobacterial agents: design, synthesis, and microbiological evaluation” (Eur J Med Chem, 2009).
Converted amounts (≈) assume the structure as drawn.

Each molecule was assayed on Mycobacterium tuberculosis (assay: Antimycobacterial activity against rifampicin-resistant Mycobacterium tuberculosis ATCC 35838 by twofold agar dilution method).
Type: functional
Procedure, shortened: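 Twofold agar dilution in Middlebrook 7H11 agar with 10% OADC (oleic acid, albumin, dextrose). Compounds dissolved in DMSO at 5 mg/mL (one in ethanol at 6 mg/mL), stock, stored cold. MIC determined for each strain. Strains: M. tuberculosis CIP 103471, H37Rv ATCC 27294, rifampicin-resistant ATCC 35838, M. avium CIP 103317.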

| Structure (SMILES) | MIC [µg/mL] |
| --- | --- |
| CCc1c(CN2CCSCC2)cc(-c2ccc(F)cc2)n1-c1ccccc1F | 2 (≈ 5.02 µM) |
| CCc1c(CN2CCSCC2)cc(-c2ccccc2F)n1-c1ccccc1F | 8 (≈ 20.1 µM) |
| CCc1c(CN2CCSCC2)cc(-c2ccccc2)n1-c1ccccc1 | 4 (≈ 11 µM) |
| CCc1c(CN2CCSCC2)cc(-c2ccc(F)cc2)n1-c1ccccc1 | 1 (≈ 2.63 µM) |
| CCc1c(CN2CCN(C)CC2)cc(-c2ccc(Cl)cc2)n1-c1ccc(Cl)cc1 | 4 (≈ 9.34 µM) |
| CCc1c(CN2CCSCC2)cc(-c2ccc(C)cc2)n1-c1ccc(F)cc1 | 0.25 (≈ 0.634 µM) |
| CCc1c(CN2CCSCC2)cc(-c2ccccc2)n1-c1ccc(F)cc1 | 4 (≈ 10.5 µM) |
| CO[C@H]1/C=C/O[C@@]2(C)Oc3c(C)c(O)c4c(O)c(c(/C=N/N5CCN(C)CC5)c(O)c4c3C2=O)NC(=O)/C(C)=C\C=C\[C@H](C)[C@H](O)[C@@H](C)[C@@H](O)[C@@H](C)[C@H](OC(C)=O)[C@@H]1C [RIFAMPIN] | > 100 |
| CN[C@@H]1[C@H](O[C@H]2[C@H](O[C@H]3[C@H](O)[C@@H](O)[C@H](N=C(N)N)[C@@H](O)[C@@H]3N=C(N)N)O[C@@H](C)[C@]2(O)C=O)O[C@@H](CO)[C@H](O)[C@H]1O [STREPTOMYCIN] | 0.5 (≈ 0.86 µM) |
